High-throughput results deposited in PubChem BioAssay by Broad Institute.
F508del corr – CFTR F508del correction in bronchial cells. CFBE cells, YFP halide quenching; stimulated with forskolin plus potentiator P3; % fluorescence drop versus neutral controls. activity (quench increase), % at 7.58 µM. 0.36% of 350,000 active. AID 720511;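 active = mean added fluorescence quench of at least 8% versus neutral control, with both replicates also reaching 8%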;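 also: cells transiently co-express mutant CFTR-F508del with the halide-sensitive YFP; corrector assay measuring rescue of mutant channel to the surface after 24 h compound exposure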
DENV2 CPE rescue – DENV2-induced cell death inhibition | DENV2-infected cells, cytopathic effect rescue, plate reader | CPE inhibition, % at 9.99 µM | 1.7% of 350,000 active; in the data active = CPE inhibition above about 20%, passing the limit was not always enough; tested in BHK-21 cells;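 also: 0% = median of neutral control wells and 100% = median of positive control wells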
ERAP1 HTS inh – ERAP1 (human) enzyme inhibition; Q9NZ08; recombinant ERAP1, Leu-AMC fluorescence, 60 min; inhibition, % at 10.7 µM; 0.15% of 340,000 active;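 active = mean replicate inhibition of at least 30%, or all replicates individually reaching that 30% level; inactive = mean below 30% and not every replicate reaching it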;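 also: 0% = neutral control wells and 100% = L-leucinethiol positive control wells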
Target sequence (Q9NZ08 whole entry, looked up): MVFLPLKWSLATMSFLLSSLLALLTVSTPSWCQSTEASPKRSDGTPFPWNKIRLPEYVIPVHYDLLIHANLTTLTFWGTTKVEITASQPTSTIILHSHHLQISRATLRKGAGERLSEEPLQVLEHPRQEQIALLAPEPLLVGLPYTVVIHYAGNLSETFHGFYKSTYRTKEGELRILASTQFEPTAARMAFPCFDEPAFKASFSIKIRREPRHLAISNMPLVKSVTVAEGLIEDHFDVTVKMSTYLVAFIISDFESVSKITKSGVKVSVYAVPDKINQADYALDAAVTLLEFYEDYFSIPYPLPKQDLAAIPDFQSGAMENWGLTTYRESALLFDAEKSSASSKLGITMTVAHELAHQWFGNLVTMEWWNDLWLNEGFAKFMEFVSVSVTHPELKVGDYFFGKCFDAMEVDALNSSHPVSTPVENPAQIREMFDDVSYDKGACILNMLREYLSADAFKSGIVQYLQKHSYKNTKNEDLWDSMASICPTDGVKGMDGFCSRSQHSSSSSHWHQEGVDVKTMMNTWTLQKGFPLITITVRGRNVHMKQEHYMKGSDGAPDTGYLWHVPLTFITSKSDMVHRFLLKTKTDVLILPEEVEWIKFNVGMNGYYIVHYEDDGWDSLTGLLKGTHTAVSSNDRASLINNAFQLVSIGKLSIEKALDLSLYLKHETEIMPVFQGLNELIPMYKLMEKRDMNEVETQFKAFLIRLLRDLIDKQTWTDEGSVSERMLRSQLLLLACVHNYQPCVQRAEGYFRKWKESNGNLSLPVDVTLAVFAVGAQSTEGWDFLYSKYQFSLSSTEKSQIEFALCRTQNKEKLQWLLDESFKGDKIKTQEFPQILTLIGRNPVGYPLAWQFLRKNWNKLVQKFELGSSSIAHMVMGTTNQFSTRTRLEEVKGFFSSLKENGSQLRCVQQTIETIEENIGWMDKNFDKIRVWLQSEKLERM
FGF22 binding – shifts melting point of recombinant human FGF22; recombinant FGF22 thermal shift, SYPRO orange fluorescence; percent of sucrose octasulfate shift, DMSO zero; Q9HCT0; 1.5% of 340,000 active; activity (Tm shift, normalised), % at 9.99 µM; AID 651658;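 active = mean Tm shift, scaled 0 neutral to 100 positive control, at about 1.3% or above, every replicate too, limit read from the data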
E-selectin induc – induces E-selectin expression in human endothelial cells | HUVEC E-selectin immunofluorescence imaging; normalized: neutral wells 0, TNF-alpha wells 100 | activation, % at 7.58 µM | 0.37% of 260,000 active;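 active = mean E-selectin-positive cell signal at least 10% of the positive control, reached in at least 60% of replicates, without over 20% cell loss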
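System: HUVEC / Compound: single concentration / Signal: immunofluorescence imaging / Read-out: percent E-selectin-positive cells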
* = called active by the depositor; · = no result shown. Rows were chosen to be rich in hits. Some 3.7% of all compounds tested hit in one or more screens of this group.

SMILES	F508del corr	DENV2 CPE rescue	ERAP1 HTS inh	FGF22 binding	E-selectin induc
COc1ccc(CN(C)C[C@H]2Oc3c(NS(=O)(=O)c4ccc(OC)cc4)cccc3C(=O)N([C@@H](C)CO)C[C@H]2C)cc1	-1	1	0	0	0
C[C@H](CO)N1C[C@H](C)[C@H](CN(C)Cc2ccc(Oc3ccccc3)cc2)Oc2c(NS(C)(=O)=O)cccc2C1=O	4	0	3	0	31*
N#C[C@H]1[C@H](c2ccccc2C2=CCCCC2)[C@@H](CO)N1C(=O)NC1CCCC1	-3	-12	0	0	0
C/C=C/c1ccc2c(c1)O[C@H](CN(C)C(=O)c1cnccn1)[C@@H](C)CN([C@@H](C)CO)S2(=O)=O	0	10	-4	0	0
Cc1ccccc1-c1nc(CS(=O)(=O)CC(=O)NCc2ccccc2)c(C)o1	8.8*	-3	3	0	0
FC(F)(F)c1ccc2c(c1)N1CCCC1CN2 (configuration not stated)	0	·	-1	0	58*
Cc1nonc1CC(=O)N1CCCC(C(=O)c2cccc(C(F)(F)F)c2)C1 (configuration not stated)	-1	-3	2	46*	1
C[C@@H]1CN([C@@H](C)CO)C(=O)CCCn2nncc2CO[C@@H]1CN(C)Cc1cccnc1	-3	·	·	·	0
CC(C)NC(=O)COC(=O)c1ccccc1C(=O)c1ccccc1	-1	1	-5	44*	·
Cc1cc(Br)c(OCc2ccc(C(=O)N/N=C3\CC(=O)CC(C)(C)C3)cc2)c(Br)c1	0	76*	-2	0	·
CC1CC2=C(C(=O)O1)C(c1ccc(Cl)cc1)Nc1ccccc1N2 (configuration not stated)	-2	88*	1	0	·
O=C(c1cccc([N+](=O)[O-])c1)c1cc2ccccc2o1	1	46*	-8	0	0
C[C@@H]1CN([C@H](C)CO)C(=O)c2cc(NC(=O)Nc3cccc4ccccc34)ccc2O[C@@H]1CN(C)C(=O)Nc1ccc2c(c1)OCO2	0	33*	3	0	0
CCCCOc1ccc(CSCCN=C(N)N)cc1	5	·	-7	43*	1
CC(C)NC(=O)N(C)C[C@H]1Oc2ccc(NC(=O)CCC(F)(F)F)cc2C(=O)N([C@H](C)CO)C[C@H]1C	1	71*	0	0	-1
O=C(COC(=O)Cc1ccc(Br)cc1)NCc1ccccc1	-1	-10	0	0	0
CCn1cc(/C=C(\NC(=O)c2ccccc2OC)C(=O)NCCN2CCOCC2)c2ccccc21	3	22*	11	0	0
COc1cccc(NC(=O)c2cc(=O)c3ccccc3o2)c1	-1	0	-5	0	0
COc1ccc(CC(=O)NCC2CCCN(Cc3ccc(OC(F)(F)F)cc3)C2)cc1 (configuration not stated)	1	20*	-3	0	·
CC1(C)CC(N2CCOCC2)=CC(=[N+]2CCOCC2)C1	0	-6	22	0	·
COCC#Cc1cnc2c(c1)C(=O)N([C@H](C)CO)C[C@@H](C)[C@H](CN(C)Cc1ccc3c(c1)OCO3)O2	0	6	2	0	1
COc1c(OC2OC(C(=O)O)C(O)C(O)C2O)cc(O)c2c(=O)cc(-c3ccccc3)oc12 (configuration not stated)	1	25*	·	-1	0
COc1ccccc1S(=O)(=O)N[C@@H]1C=C[C@H](CC(=O)NCc2cc(F)cc(F)c2)O[C@@H]1CO	-1	17	2	0	0
CO[C@@H]1CN(C)C(=O)c2ccc(NS(=O)(=O)c3ccc(Oc4ccccc4)cc3)cc2OC[C@H](C)NC[C@H]1C	-1	-5	5	0	0
O=C(O)C1=C[C@@H](c2ccc(C(F)(F)F)cc2)C[C@@H](OCc2ccc(CO)cc2)O1	1	3	10	0	0
SMILES	F508del corr	DENV2 CPE rescue	ERAP1 HTS inh	FGF22 binding	E-selectin induc
CCC(=O)N1CC2(C1)[C@@H](c1ccccc1)[C@@H](CO)N2C(=O)c1ccncc1	0	17	0	0	0
COc1cccc(/C=N/NC(=S)Nc2cccnc2)c1	-2	·	1	0	3
COc1ccc(NC(=O)Nc2ccc3c(c2)CC(=O)N([C@@H](C)CO)C[C@@H](C)[C@H](CN(C)S(=O)(=O)c2ccc(Cl)cc2)O3)cc1	0	10	1	0	20
CC(=O)NC(=S)Nc1ccc(-c2nc3ccc(C)cc3s2)cc1	0	-5	-2	0	·
COc1cc(C(=S)N2CCCCC2)ccc1OCC(=O)Nc1ccc(F)cc1	0	98*	2	0	0
COCC(=O)Nc1ccc2c(c1)C(=O)N(C)[C@H]1CC[C@H](CC(=O)NCc3ccccc3Cl)O[C@@H]1CO2	0	3	·	0	0
C[C@H]1CC[C@@]2(O[C@@H](CCO)C[C@H](O)[C@H]2O)O1	1	9	·	0	0
CCc1cccc(OCCN2CCCC2)c1	·	50*	0	0	·
COc1ccc(NC(=O)N(C)C[C@H]2Oc3c(NC(=O)Nc4ccc(F)cc4)cccc3C(=O)N([C@H](C)CO)C[C@H]2C)cc1	0	-6	3	-1	0
CS(=O)(=O)N1CCC(C(=O)NCCc2ccccc2)CC1	·	·	-1	·	·
CCCC#Cc1ccc2c(c1)[C@H]1[C@H](CCN1S(=O)(=O)c1cn(C)cn1)[C@H](CO)N2	1	65*	2	·	0
COc1ccc(C(=O)N2C[C@H]3[C@@H](c4ccccc42)[C@H](CO)N3Cc2ccc3c(c2)OCO3)cc1	2	19	0	-1	0
Cc1ccc(-c2ccc3c(c2)O[C@H](CN(C)Cc2ccccn2)[C@@H](C)CN([C@@H](C)CO)S3(=O)=O)cc1	12*	14	-3	-1	2
O=C(C[C@H]1C=C[C@@H](NC(=O)c2ccncc2)[C@H](CO)O1)NCc1ccncn1	-3	5	1	·	0
Cc1noc(C)c1NC(=O)Nc1ccc2c(c1)C(=O)N([C@@H](C)CO)C[C@@H](C)[C@H](CN(C)C)OCCCC[C@@H](C)O2	0	16	2	0	0
C[C@H](CO)N1C[C@H](C)[C@H](CN(C)Cc2ccncc2)OCCCC[C@H](C)Oc2ccc(NS(=O)(=O)c3ccccc3)cc2C1=O	2	73*	-4	1	·
Cc1ccc(S(=O)(=O)N(C)C[C@@H]2Oc3ccc(NS(=O)(=O)c4ccc(Cl)cc4)cc3C(=O)N([C@@H](C)CO)C[C@H]2C)cc1	-1	-4	-1	0	-7
COc1ccc(NC(=S)NCc2ccccn2)cc1OC	-2	·	-4	0	·
COc1ccc(S(=O)(=O)N[C@@H]2C=C[C@H](CC(=O)NCCc3ccccc3)O[C@H]2CO)cc1	-2	-12	0	-1	2
